Data set [1] relates to RAW264.7. Description: Cytotoxicity against mouse RAW264.7 cells at 0.04 to 25 uM by MTT assay. The data set is classed as cell-based. The note with it: raw264.7, 25 µM. In a few lines: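 Viability of RAW264.7 macrophages was checked by MTT alongside each NO-production experiment, at 0.04, 0.2, 1, 5 and 25 μM.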
In data set [2] the test system is RAW264.7. Description: Antiinflammatory activity in mouse RAW264.7 cells assessed as inhibition of LPS-stimulated NO production after 18 hrs by Griess reagent method. The class given is functional, cell-based. The conditions noted are these: RAW264.7, 18 h. In a few lines: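 NO release measured in LPS-stimulated RAW264.7 macrophages. DMSO wells were included, and MG-132 (proteasome inhibitor) served as positive control. Cell viability was checked by MTT in each experiment. IC50 was derived.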
A general note: The Griess reaction detects nitrite, a stable product of nitric oxide.

The test system of the next data set is HL-60. Briefly: Cytotoxicity against human HL60 cells after 48 hrs by MTT assay. The note with it: HL-60, 48 h. The class given is functional, cell-based. In short, it runs like this: (§1)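 MTT viability assay on human tumour lines. Adherent cells were seeded and allowed to attach 12 h before drug addition. Suspension cells were seeded immediately before dosing at (1−2) × 10^5 cells/mL. Cells were exposed to a range of concentrations for 48 h. Cisplatin and taxol were positive controls. IC50 values were calculated from viability.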

The next data set concerns SW480. Description: Cytotoxicity against human SW480 cells after 48 hrs by MTT assay. The note with it: SW480, 48 h. The class given is functional, cell-based. In a few lines:
as §1

The test system of another data set is MCF7. Briefly: Cytotoxicity against human MCF7 cells after 48 hrs by MTT assay. The data set is classed as functional, cell-based. The conditions noted are these: MCF7, 48 h. In short, it runs like this:
as §1
A general note: Tetrazolium dyes change colour on reduction, which living cells bring about.

The next data set concerns SMMC-7721. Briefly: Cytotoxicity against human SMMC7721 cells after 48 hrs by MTT assay. The data set is classed as functional, cell-based. The note with it: SMMC-7721, 48 h. In short, it runs like this: as §1
Another data set deals with A549. Description: Induction of intracellular calcium influx in human A549 cells at 10 uM after 12 hrs by fluorescence analysis. The data set is classed as functional, cell-based. In short, it runs like this: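 A549 cells were seeded at 0.5 × 10^4 cells/well and grown 12 h. They were loaded with Fluo-4 AM for 30 min, then washed three times with HBSS. Compounds were tested at 10 μM in Ca2+-containing HBSS. Intracellular calcium was imaged and analysed on an automated cell-based fluorescence-imaging system.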
For orientation: Calcium flux is commonly read through the fluorescence of an indicator in the cells.

Activity calls are given as the source filed them. No cut-off for these calls is given here. Peptide text beside a SMILES is read from it. * marks the point of attachment. Cbz = O=C(OCc1ccccc1)* Bounds are passed on as bounds.

Turning to `C=C(CO)[C@@H]1CC(=O)C2=CCC[C@H](C)[C@@]2(C)C1` [ARGUTOSINE B], the Activity result with RAW264.7 [1] was “Non-toxic”. For the same molecule, the IC50 (as a rule, the midpoint of a concentration-inhibition curve) came to 5700 nM in the data set with RAW264.7 [2]; 15.2 µM with HL-60; 15.6 µM in the data set on SW480; 13.5 µM in the data set on MCF7; 34.1 µM in the data set on SMMC-7721.

Regarding `C[C@H]1CCC=C2C(=O)C=C([C@]3(CO)CC[C@@](O)(CO)C4=C3C(=O)C3=CCC[C@H](C)[C@@]3(C)C4)C[C@@]21C` [DIINCARVILONE A], the concentration for half-maximal inhibition (IC50) in the data set on HL-60, in the data set on SW480, in the data set with MCF7 and in the data set on SMMC-7721 was more than 40 µM each time. The outcome in the data set with A549 was Active.

Consider `C[C@H]1CCC=C2C(=O)C=C([C@]3(CO)CC[C@](O)(CO)C4=C3C(=O)C3=CCC[C@H](C)[C@@]3(C)C4)C[C@@]21C` [DIINCARVILONE B], for which the IC50 in the data set on HL-60, in the data set on SW480, with MCF7 and with SMMC-7721 was more than 40 µM in each case. Also, in the data set with A549, the result was Active.

As for `C[C@H]1CCC=C2C(=O)C=C([C@]3(CO)CC[C@@H](CO)C4=C3C(=O)C3=CCC[C@H](C)[C@@]3(C)C4)C[C@@]21C` [DIINCARVILONE C], the IC50 in the data set with HL-60, with SW480, with MCF7 and in the data set with SMMC-7721 was more than 40 µM throughout.

As for `C[C@H]1CCC=C2C(=O)C=C([C@]3(CO)CCC(=O)C4=C3C(=O)C3=CCC[C@H](C)[C@@]3(C)C4)C[C@@]21C` [DIINCARVILONE D], the IC50 with HL-60, in the data set with SW480, in the data set on MCF7 and with SMMC-7721 was more than 40 µM each time. In the data set with A549, the outcome was Active.

As to `C[C@H](CO)C1=CC(=O)C2=CCC[C@H](C)[C@@]2(C)C1` [INCARVILONE A], the IC50 in the data set on HL-60, in the data set on SW480, with MCF7 and in the data set with SMMC-7721 was more than 40 µM each time.

As to `CC(C)C[C@@H](C=O)NC(=O)[C@H](CC(C)C)NC(=O)[C@H](CC(C)C)NC(=O)OCc1ccccc1` [MG-132] (Cbz-Leu-Leu-Leu-aldehyde), in the data set on RAW264.7 [2], the IC50 worked out at 80 nM.

(Values after ChEMBL document CHEMBL2062465, “Sesquiterpenoids from Incarvillea arguta: absolute configuration and biological evaluation” (J Nat Prod, 2012).)
